# Hits are enriched below; roughly 2.2% of the tested compounds scored in any of these assays.
# ARFGAP1 inhibitor – inhibitors of rat ARFGAP1; Q62848; Arfgap1-stimulated ARF1 GTP hydrolysis, GDP FP detection; inhibition, % at 16.5 µM; 0.26% of 360,000 active;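 active means inhibition above a per-plate limit, mean inhibition of low control wells plus 3 SD, cut at about 25% in these data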
# Target sequence (Q62848 1-136 limits assumed): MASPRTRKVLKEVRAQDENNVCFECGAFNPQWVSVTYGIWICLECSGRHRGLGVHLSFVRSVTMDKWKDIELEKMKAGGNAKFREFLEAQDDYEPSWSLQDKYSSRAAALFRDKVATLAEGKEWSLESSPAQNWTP
#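 System: truncated rat Arfgap1 GAP domain / Benchmarks: high control wells lacking Arfgap1, low control full reaction with DMSO / Times: compound-enzyme preincubation 20 min, reaction 120 min, detection 60 min, 25 °C / Repeats: one replicate per compound / Also added: human ARF1(Δ1-17)-GTP substrate / Measured by: Tracer-displacement fluorescence polarization with EDTA stop, 620/688 nm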
# CendR NRP1 mod – alters CendR peptide binding to human NRP-1 | inhibition, % at 25 µM | 0.85% of 360,000 active | O14786 | FAM-RPARPAR peptide binding to NRP-1, fluorescence polarization | AID 602438;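 active means inhibition or corrected inhibition above about 18%, plus a signal ratio from 0.5 to 1.5, limit read from the data, passing the limit was not always enough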
# Exocytosis inh – blocks lytic granule exocytosis. AID 651702. TALL-104 LAMP-1 surface exposure, flow cytometry; cells stimulated with thapsigargin and PMA. inhibition, % at 10 µM. 0.66% of 360,000 active;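 active means inhibition above about 55%, limit read from the data; inconclusive means no clear call, values can overlap the other calls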
# ASAP1 inh – ASAP1 ArfGAP inhibition | inhibition, % at 16.5 µM | ASAP1-stimulated ARF1 GTP hydrolysis, GDP FP detection | 0.19% of 360,000 active | Q9ULH1; in the data active means inhibition above about 25%
# V-ATPase pHluor – alters yeast V-ATPase proton transport. response, % at 10 µM. S. cerevisiae, pHLuorin cytosolic pH fluorescence. 0.37% of 350,000 active; in the data active means response mostly above about 7.3%, no sharp cut-off; inactive means mostly below about 5.4%; further: actives read high
# Granule exo CP1 – blocks lytic granule exocytosis; shares compounds with Exocytosis inh; TALL-104 cells, LAMP-1 externalization, flow cytometry; stimulated with PMA plus thapsigargin; inhibition, % at 10 µM; 11% of 1,500 active; AID 651954; in the data active means inhibition above about 60%
# Numbers stand for hits; n = inactive; u = inconclusive; x = not tested or not shown.
SMILES,ARFGAP1 inhibitor,CendR NRP1 mod,Exocytosis inh,ASAP1 inh,V-ATPase pHluor,Granule exo CP1
COc1cc(NC(=O)c2cc(-c3ccccc3Cl)on2)cc(OC)c1OC,n,n,69,n,n,n
CCc1ccc(-c2cc(C)no2)cc1S(=O)(=O)N1CCOc2ccccc21,n,n,89,n,n,n
CCOc1ccc2[nH]c3c(N4CCc5ccccc5C4)ncnc3c2c1,n,n,97,n,n,98
COc1ccc(Cl)cc1C(=O)Nc1ccccc1N1CCCCC1,n,n,57,n,n,n
Cc1ccc(C(=O)N/C(=C\c2ccc(-c3ccccc3[N+](=O)[O-])o2)C(=O)NCCCN(C)C)cc1,n,n,77,n,n,n
C[C@H](O)[C@@H]1CN2CCc3ccc(-c4ccc5c(c4)OCO5)cc3[C@@H]2C[C@@H]1N(C)C(=O)c1ccco1,n,x,x,n,x,x
COc1ccc(-c2ccc(CCC(=O)O)n2-c2ccccc2OC)cc1,n,n,67,n,n,n
Cc1ccc(S(=O)(=O)N(C)C[C@@H]2OCCCC[C@H](C)Oc3ccc(NC(=O)Nc4ccc(F)cc4)cc3C(=O)N([C@H](C)CO)C[C@H]2C)cc1,n,n,n,n,n,x
CC(C)(C)c1cc(C(=O)Nc2ccc(F)cc2)n(Cc2ccc(F)cc2)n1,n,n,67,n,n,n
Cc1ccsc1/C=c1\sc2ncnn2c1=O,n,n,n,n,n,x
Cc1[nH]c(=O)[nH]c(=O)c1NC(=O)c1ccccc1[N+](=O)[O-],n,n,n,n,n,x
CCOC(=O)C1(CCOc2ccccc2)CCN(Cc2ccc(OC)cc2)CC1,n,n,80,n,n,n
CC(=O)Nc1ccc2c(=O)n(-c3ccccc3)sc2c1,n,n,69,n,n,62
COC(=O)[C@]12C[C@H](CC(=O)N3CCC(c4ccccc4)CC3)C(=O)N(CCC3=CCCCC3)C1=C[C@H](C(C)(C)C)O[C@@H]2C,n,x,x,n,x,x
COc1ccc(N2C[C@H](Cc3ccccc3)[C@@H](CC(=O)Nc3ccccc3)C2=O)cc1,n,n,n,n,n,x
O=C(NCCc1ccc(Cl)cc1)C1CCN(S(=O)(=O)c2ccc(Br)s2)CC1,n,n,65,n,n,n
CCN(CC)Cc1ccc(NC(=O)c2sc3cc(Cl)ccc3c2Cl)cc1,n,n,81,n,n,n
COc1ccc(OCCOC(=O)c2nc3nccc(C)n3n2)cc1,n,n,58,n,n,n
CCOc1ccc(CCN2C(=S)N([C@@H](Cc3ccccc3)CN3CCCC3CN3C(=S)NC[C@@H]3Cc3ccccc3)C[C@@H]2Cc2ccc(O)cc2)cc1 (some centres undefined),n,n,n,n,x,x
COC(=O)c1cc2c(c3c4cc(C)ccc4n(S(=O)(=O)c4ccccc4)c13)C(=O)N(Cc1ccc(C(F)(F)F)cc1)C2,n,x,x,n,x,x
Cc1cc(O)cc(=O)n1Cc1ccccc1,n,n,n,n,n,x
COC(=O)C1=C(C)N(C)C(=NCc2ccc(OC)cc2)NC1c1ccc(C(F)(F)F)cc1 (centres undefined),n,x,x,n,x,x
C/C(=N\N=C(/N)SC1CC(=O)N(c2ccccc2)C1=O)c1cccs1 (centres undefined),n,n,n,n,n,x
Cc1cccc(/C=N\Nc2nnc(-c3ccccc3)c(=O)[nH]2)c1,n,n,n,n,n,x
C[C@H](CO)N1C[C@H](C)[C@@H](CN(C)C(=O)Nc2ccc(N3CCN(C)CC3)cc2)OCc2cn(nn2)CCCC1=O,n,x,x,n,x,x
SMILES,ARFGAP1 inhibitor,CendR NRP1 mod,Exocytosis inh,ASAP1 inh,V-ATPase pHluor,Granule exo CP1
Cc1ccc(OCCOC(=O)c2nc3nccc(C)n3n2)cc1,n,n,n,n,n,x
c1ccc(CCNc2ccnc3cc4ccccc4cc23)cc1,n,n,56,n,n,92
CCC(=O)N1CCc2cc(Br)cc(S(=O)(=O)N(C)c3ccc(OC)cc3)c21,n,n,74,n,n,n
Cc1cc(=O)n2[nH]c(-c3ccco3)nc2n1,n,n,n,n,n,x
COC(=O)C1=C(C)N(Cc2ccc(Br)cc2)C(=S)NC1c1ccc(OC)cc1 (centres undefined),n,x,x,n,x,x
COc1ccc(-c2csc3ncnc(N4CCN(c5ccccc5)CC4)c23)cc1,n,n,70,n,n,n
COc1ccc(Br)cc1CNC(=O)C1CCCN(S(=O)(=O)N2CC(C)CC(C)C2)C1 (centres undefined),n,n,70,n,n,n
COc1ccc([C@H]2C[C@@H](O)[C@H](n3cc(C4CC4)nn3)CN2Cc2cccs2)cc1,n,n,n,n,n,x
COc1cccc(CN2CCN(C(=O)c3ccco3)CC2)c1,n,n,87,n,n,n
O=S(=O)(c1ccccc1)c1nnn2c1nc(NC1CCN(Cc3ccccc3)CC1)c1cc(Cl)ccc12,n,n,64,n,n,69
